ChEMBL document CHEMBL1127320, “Dual-action cephalosporins incorporating a 3'-tertiary-amine-linked quinolone” (J Med Chem, 1994)
≈ marks a conversion by molar mass, not a printed value.

What was measured:
Streptococcus pneumoniae [1] = assay: Tested for its efficacy against systemic murine infection caused by Streptococcus pneumoniae 6301.; type: functional
Method in brief: (§1)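 CD1 Swiss albino mice (18-20 g) were infected intraperitoneally with 0.5 mL of diluted culture. Within 5 min they received 1.0 mL test solution subcutaneously at the dorsal neck, in dilutions spanning 250–0.05 mg/kg. P. aeruginosa groups received a second dose at 3 h. Groups were six mice. ED50 was calculated by Reed–Muench interpolation of cumulative survival.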

Citrobacter freundii = assay: In vitro minimum inhibitory concentration was measured against Citrobacter freundii BS-16 (beta lactamase producer) strain.; type: functional
Method in brief: (§2)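 MICs were determined by agar dilution with 2-fold dilutions giving final 128–0.0156 µg/mL, extended to 0.000977 µg/mL where needed. Streptococci were tested on brain heart infusion agar plus 20 units/mL catalase, Proteus on Mueller-Hinton with 3% agar, and others on Mueller-Hinton agar. Inocula were 100-fold-diluted overnight cultures, about 3 × 10^4 CFU/spot, read after overnight incubation at 36 °C.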

Pseudomonas aeruginosa [2] = assay: Tested for its efficacy against systemic murine infection caused by Pseudomonas aeruginosa 8780.; type: functional; method in brief: as §1
[3] = molecular target: T1, Penicillin-binding protein 1B (Escherichia coli K-12) (UniProt P02919); assay: Affinity for penicillin binding protein 1b of Escherichia coli UB1005 (DC0) was evaluated.; design: unit not given here
T1 sequence (whole entry): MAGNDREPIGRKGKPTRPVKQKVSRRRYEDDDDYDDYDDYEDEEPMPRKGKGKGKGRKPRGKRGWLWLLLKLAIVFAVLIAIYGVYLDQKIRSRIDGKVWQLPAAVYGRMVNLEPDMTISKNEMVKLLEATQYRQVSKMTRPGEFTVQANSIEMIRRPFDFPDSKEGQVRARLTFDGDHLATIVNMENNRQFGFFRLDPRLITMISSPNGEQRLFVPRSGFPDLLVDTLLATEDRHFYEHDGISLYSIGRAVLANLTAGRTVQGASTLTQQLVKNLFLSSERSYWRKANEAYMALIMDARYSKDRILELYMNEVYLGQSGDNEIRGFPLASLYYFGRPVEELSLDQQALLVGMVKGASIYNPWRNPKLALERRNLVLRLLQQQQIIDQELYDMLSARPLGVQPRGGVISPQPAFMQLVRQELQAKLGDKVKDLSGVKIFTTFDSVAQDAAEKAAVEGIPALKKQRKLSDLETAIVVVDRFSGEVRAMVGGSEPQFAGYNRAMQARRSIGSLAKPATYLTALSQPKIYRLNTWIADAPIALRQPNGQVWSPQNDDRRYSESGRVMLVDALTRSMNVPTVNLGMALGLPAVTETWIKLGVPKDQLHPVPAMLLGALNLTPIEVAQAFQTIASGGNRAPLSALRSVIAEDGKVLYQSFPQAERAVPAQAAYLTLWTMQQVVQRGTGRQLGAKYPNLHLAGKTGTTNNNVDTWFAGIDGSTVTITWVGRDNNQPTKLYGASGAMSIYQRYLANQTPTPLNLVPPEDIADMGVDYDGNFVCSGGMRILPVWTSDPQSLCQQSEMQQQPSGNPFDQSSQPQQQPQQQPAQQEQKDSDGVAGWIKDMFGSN
Method in brief: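 Solubilised membranes from sonicated E. coli UB1005 served as the binding-protein source. Binding was read as inhibition of [14C]penicillin G binding.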

Proteus mirabilis [4] = assay: In vitro minimum inhibitory concentration was measured against Proteus mirabilis 90 strain.; type: functional
Method in brief: (§3)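 Streptococci were tested on brain heart infusion agar plus 20 units/mL catalase, Proteus on Mueller-Hinton with 3% agar, and others on Mueller-Hinton agar. Inocula were 100-fold-diluted overnight cultures, about 3 × 10^4 CFU/spot, read after overnight incubation at 36 °C.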

Klebsiella pneumoniae [5] = assay: Tested for its efficacy against systemic murine infection caused by Klebsiella pneumoniae A; type: functional; method in brief: as §1
Streptococcus pneumoniae [6] = assay: In vitro minimum inhibitory concentration was measured against Streptococcus pneumoniae 6301 strain; type: functional; method in brief: as §3
Enterobacter cloacae [7] = assay: Tested for its efficacy against systemic murine infection caused by Enterobacter cloacae 5699.; type: functional
Escherichia coli [8] = assay: In vitro minimum inhibitory concentration was measured against Escherichia coli TEM-1 (Beta lactamase producer) strain.; type: functional; method in brief: as §3
Streptococcus pyogenes [9] = assay: In vitro minimum inhibitory concentration was measured against Streptococcus pyogenes 4 strain.; type: functional; method in brief: as §3
Staphylococcus aureus [10] = assay: Tested for its efficacy against systemic murine infection caused by Staphylococcus aureus smith.; type: functional; method in brief: as §1
Escherichia coli [11] = assay: Minimum inhibitory concentration against E. coli UB1005 (DC0)
[12] = tested on: Penicillin-binding protein 3 (Escherichia coli); assay: Affinity for penicillin binding protein 3 of Escherichia coli UB1005 (DC0) was evaluated.; design: unit not given here
Serratia marcescens [13] = assay: Tested for its efficacy against systemic murine infection caused by Serratia marcescens SM.; type: functional; method in brief: as §1
[14] = Half life was measured as degradation by HPLC analysis.; type: ADME
Staphylococcus aureus [15] = assay: tested for its efficacy against systemic murine infection caused by Staphylococcus aureus smith.; type: functional; method in brief: as §1
Enterobacter cloacae [16] = assay: tested for its efficacy against systemic murine infection caused by Enterobacter cloacae 5699.; type: functional; method in brief: as §1
Streptococcus pyogenes [17] = assay: In vitro minimum inhibitory concentration was measured against Streptococcus pyogenes 4 strain.; (</=); type: functional; method in brief: as §2
Proteus mirabilis [18] = assay: In vitro minimum inhibitory concentration was measured against Proteus mirabilis 90 strain.; (</=); type: functional; method in brief: as §2
Serratia marcescens [19] = assay: tested for its efficacy against systemic murine infection caused by Serratia marcescens SM.; type: functional; method in brief: as §1
Pseudomonas aeruginosa [20] = assay: tested for its efficacy against systemic murine infection caused by Pseudomonas aeruginosa 8780.
Streptococcus pneumoniae [21] = assay: In vitro minimum inhibitory concentration was measured against Streptococcus pneumoniae 6301 strain.; (</=); type: functional; method in brief: as §2
Klebsiella pneumoniae [22] = assay: tested for its efficacy against systemic murine infection caused by Klebsiella pneumoniae A; type: functional; method in brief: as §1
Streptococcus pneumoniae [23] = assay: tested for its efficacy against systemic murine infection caused by Streptococcus pneumoniae 6301.; type: functional; method in brief: as §1

CO/N=C(\C(=O)N[C@@H]1C(=O)N2C(C(=O)O)=C(CN3CCN(c4cc5c(cc4F)c(=O)c(C(=O)O)cn5C4CC4)CC3)CS[C@H]12)c1csc(N)n1
ED50 (Streptococcus pneumoniae [1]): 54 mg/kg | MIC (Citrobacter freundii): 0.125 µg/mL (≈ 0.172 µM) | ED50 (Pseudomonas aeruginosa [2]): 38 mg/kg | Binding affinity [3]: > 100 | MIC (Proteus mirabilis [4]): 2 µg/mL (≈ 2.75 µM) | ED50 (Klebsiella pneumoniae [5]): 25 mg/kg | MIC (Streptococcus pneumoniae [6]): 0.063 µg/mL (≈ 0.0867 µM) | ED50 (Enterobacter cloacae [7]): 14 mg/kg | MIC (Escherichia coli [8]): 0.25 µg/mL (≈ 0.344 µM) | MIC (Streptococcus pyogenes [9]): 0.063 µg/mL (≈ 0.0867 µM) | ED50 (Staphylococcus aureus [10]): > 100 mg/kg | MIC (Escherichia coli [11]): 1 µg/mL (≈ 1.38 µM) | Binding affinity [12]: 0.5 | ED50 (Serratia marcescens [13]): 25 mg/kg | half-life [14]: 144 h

CO/N=C(\C(=O)N[C@@H]1C(=O)N2C(C(=O)O)=C(COC(C)=O)CS[C@H]12)c1csc(N)n1 [CEFOTAXIME]
ED50 (Staphylococcus aureus [15]): 6 mg/kg | MIC (Citrobacter freundii): 32 µg/mL (≈ 70.3 µM) | ED50 (Enterobacter cloacae [16]): 50 mg/kg | Binding affinity [3]: 0.5 | MIC (Streptococcus pyogenes [17]): ≤ 0.016 µg/mL | MIC (Proteus mirabilis [18]): < 0.016 µg/mL | ED50 (Serratia marcescens [19]): < 25 mg/kg | MIC (Escherichia coli [8]): 0.063 µg/mL (≈ 0.138 µM) | ED50 (Pseudomonas aeruginosa [20]): > 250 mg/kg | MIC (Streptococcus pneumoniae [21]): < 0.016 µg/mL | ED50 (Klebsiella pneumoniae [22]): 45 mg/kg | ED50 (Streptococcus pneumoniae [23]): 69 mg/kg | MIC (Escherichia coli [11]): 0.031 µg/mL (≈ 0.0681 µM)
